Here are results for 1 compound from ChEMBL document CHEMBL4049458, “Structure-Based Optimization of Thiophene[3,2-d]pyrimidine Derivatives as Potent HIV-1 Non-nucleoside Reverse Transcriptase Inhibitors with Improved Potency against Resistance-Associated Variants” (J Med Chem, 2017).

Data set [1] concerns Human immunodeficiency virus 1. As to the kind of experiment: Antiviral activity against wild type HIV1 3B harboring reverse transcriptase infected in human MT4 cells assessed as protection against virus induced cytotoxicity after 5 days by MTT assay. It is filed as functional, cell-based. The conditions noted are these: Human immunodeficiency virus 1, 3B, MT4, 120 h.
The nature of data set [2]: Inhibition of recombinant wild type HIV1 3B reverse transcriptase infected in human MT4 cells assessed as decrease in biotin-dUTP incorporation after 1 hr. Type of data set: cell-based. The conditions noted are these: Human immunodeficiency virus 1, 3B, MT4, 1 h. In short, it runs like this:
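Recombinant HIV-1 RT assayed with a kit ELISA. Enzyme, reconstituted template and nucleotides (DIG-dUTP, biotin-dUTP, dTTP) were incubated in incubation buffer with or without inhibitor for 1 h at 37 °C. Product was captured on streptavidin plates for 1 h at 37 °C, then anti-DIG-POD was added for 1 h at 37 °C, followed by ABTS. Read at OD405.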

The nature of data set [3]: AUC(0 to t) in Sprague-Dawley rat at 24 mg/kg, po by LC-MS analysis. Type of data set: ADME, organism-based. The conditions noted are these: in vivo.
Data set [4] concerns Rattus norvegicus. In words: AUC(0 to infinity) in Sprague-Dawley rat at 24 mg/kg, po by LC-MS analysis. More on the design: dose 24 mg/kg, route oral, time infinity. The conditions noted are these: in vivo. Type of data set: ADME, organism-based.
Data set [5] can be described thus: AUC(0 to t) in Sprague-Dawley rat at 2 mg/kg, iv by LC-MS analysis. It is filed as ADME, organism-based. The following applies: in vivo.
Data set [6] is described as follows: AUC(0 to infinity) in Sprague-Dawley rat at 2 mg/kg, iv by LC-MS analysis. It is filed as ADME, organism-based. More on the design: dose 2 mg/kg, time infinity, route intravenous. The conditions noted are these: in vivo.
A short description of data set [7]: MRT(0 to t) in Sprague-Dawley rat at 24 mg/kg, po by LC-MS analysis. Type of data set: ADME, organism-based. The conditions noted are these: in vivo.
Data set [8] can be described thus: MRT(0 to infinity) in Sprague-Dawley rat at 24 mg/kg, po by LC-MS analysis. It is filed as ADME, organism-based. The conditions noted are these: in vivo.
Data set [9] can be described thus: MRT(0 to t) in Sprague-Dawley rat at 2 mg/kg, iv by LC-MS analysis. The conditions noted are these: in vivo. Type of data set: ADME, organism-based.
Data set [10] in a line: MRT(0 to infinity) in Sprague-Dawley rat at 2 mg/kg, iv by LC-MS analysis. Type of data set: ADME, organism-based. The following applies: in vivo.
For data set [11], the system named is Rattus norvegicus. As to the kind of experiment: VRT(0 to t) in Sprague-Dawley rat at 24 mg/kg, po by LC-MS analysis. The conditions noted are these: in vivo. Type of data set: ADME, organism-based.
Data set [12] deals with Rattus norvegicus. In words: VRT(0 to infinity) in Sprague-Dawley rat at 24 mg/kg, po by LC-MS analysis. It is filed as ADME, organism-based. The following applies: in vivo.
The test system of data set [13] is Rattus norvegicus. In words: VRT(0 to t) in Sprague-Dawley rat at 2 mg/kg, iv by LC-MS analysis. Type of data set: ADME, organism-based. The conditions noted are these: in vivo.
For data set [14], the system named is Rattus norvegicus. As to the kind of experiment: VRT(0 to infinity) in Sprague-Dawley rat at 2 mg/kg, iv by LC-MS analysis. Type of data set: ADME, organism-based. The conditions noted are these: in vivo.
The nature of data set [15]: Apparent half life in Sprague-Dawley rat at 24 mg/kg, po by LC-MS analysis. It is filed as ADME, organism-based. The conditions noted are these: in vivo, read-out: t1/2(app) (converted).
Data set [16] can be described thus: Apparent half life in Sprague-Dawley rat at 2 mg/kg, iv by LC-MS analysis. It is filed as ADME, organism-based. The following applies: in vivo, read-out: t1/2(app) (converted).
A short description of data set [17]: Tmax in Sprague-Dawley rat at 24 mg/kg, po by LC-MS analysis. Type of data set: ADME, organism-based. The following applies: in vivo.
Data set [18] concerns Rattus norvegicus. As to the kind of experiment: Apparent clearance during terminal phase in Sprague-Dawley rat at 2 mg/kg, iv by LC-MS analysis. Type of data set: ADME, organism-based. The following applies: in vivo.
Data set [19] is described as follows: Cmax in Sprague-Dawley rat at 24 mg/kg, po by LC-MS analysis. Type of data set: ADME, organism-based. More on the design: dose 24 mg/kg, route oral. The following applies: in vivo.
Data set [20] in a line: Cmax in Sprague-Dawley rat at 2 mg/kg, iv by LC-MS analysis. It is filed as ADME, organism-based. More on the design: dose 2 mg/kg, route intravenous. The following applies: in vivo.
In data set [21] the test system is Mus musculus. In words: Toxicity in Kunming mouse assessed as mortality at 2000 mg/kg, ig administered via gavage measure after 2 weeks. Type of data set: organism-based. The conditions noted are these: in vivo, po, 336 h.
Data set [22] has as its system Mus musculus. In words: Toxicity in Kunming mouse assessed as increase in body weight at 2000 mg/kg, ig administered via gavage measure after 2 weeks. It is filed as organism-based. The conditions noted are these: in vivo, po, 336 h.

Regarding `Cc1cc(/C=C/C#N)cc(C)c1Oc1nc(NC2CCN(Cc3ccc(S(N)(=O)=O)cc3)CC2)nc2ccsc12`, the EC50 (usually the concentration needed to bring the measured effect to its halfway point) in [1] is 1.22 nM. For the same compound, the IC50 – broadly, the concentration that gives 50% inhibition – in data set [2] was found to be 160 nM. The AUC(0-t) (as a rule, exposure summed from dosing to a finite time, without extrapolation to infinity) in [3] turned out to be 2320 ng·h/mL; in data set [5] it was 1370 ng·h/mL. The AUC (in general, concentration integrated over time) in the data set on Rattus norvegicus [4] came to 2692.2 ng·h/mL. In addition, the total exposure AUC(0-inf) (as a rule, the area under the concentration-time curve extrapolated to infinity) in data set [6] came out at 1390 ng·h/mL. Further, the MRT last (usually the average time that molecules of a dose stay in the body) worked out at 3.71 h in [7] and 1.57 h in [9]. Besides, the MRT inf (in general, a mean duration of stay, worked out from the concentration-time curve) in [8] came to 5.54 h; in data set [10] it was 1.69 h. Besides, the “VRT(t)” value in the data set on Rattus norvegicus [11] is 8.11 hr2; with Rattus norvegicus [13] it was 2.78 hr2. Moreover, the VRT in the data set on Rattus norvegicus [12] is 35.67 hr2; with Rattus norvegicus [14], 3.72 hr2. In addition, the values for the half-life in [15] and in [16] were 3.93 h and 1.34 h, respectively. The Tmax (commonly the time at which the peak concentration occurs) in data set [17] came to 1.7 h. Also, in the data set on Rattus norvegicus [18], the CLz/F was found to be 0.242 mL/min/kg. Besides, the Cmax (commonly the highest concentration seen after dosing) in [19] came out at 553 ng/mL; in data set [20], 2220 ng/mL. Further, the Activity entry in the data set with Mus musculus [21] and in the data set on Mus musculus [22] was “Non-Toxic” throughout.
